Columns and labels:
Oryctolagus cuniculus [1] = assay: Concentration of propranolone oxime in cornea of rabbit after 30 min administration of compound; type: functional, organism-based
Method in brief: (§1)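 Adult male New Zealand albino rabbits (2.5–3.5 kg), at least four per time point. 100 µL of a 1% solution in saline was instilled topically into both eyes. Animals were killed at 30, 60 or 120 min. Cornea and iris-ciliary body were homogenized in methanol to 10% homogenates and deproteinized by centrifugation. Aqueous humor was analysed undiluted. HPLC was calibrated against spiked control-rabbit tissue. Values are mean ± SE, µg/g.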

Oryctolagus cuniculus [2] = assay: Concentration of propranolone oxime in cornea of rabbit after 60 min administration of compound; type: functional, organism-based; method in brief: as §1
Oryctolagus cuniculus [3] = assay: Concentration of propranolone oxime in iris-ciliary body of rabbit after 30 min administration of compound; type: functional, organism-based; method in brief: as §1
Oryctolagus cuniculus [4] = assay: Concentration in aqueous humor of rabbit after 60 min administration of compound; type: functional, organism-based; conditions: Aqueous humor of eyeball; method in brief: as §1
Oryctolagus cuniculus [5] = assay: Concentration in cornea of rabbit after 120 min administration of compound; type: functional, organism-based; method in brief: as §1
Oryctolagus cuniculus [6] = assay: Percentage change of IOP in rabbits after 60 min administration (1%) of compound; type: functional
Method in brief: (§2)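 Rabbits received 1% or 2.5% drug solution in pH 7.4 buffer or saline in both eyes, at least four per group. A control group of at least three rabbits received carrier only. IOP was read by pneumatonometer in unrestrained, unanesthetized animals after one drop of 0.5% propacaine diluted 1:2 with saline. Readings were taken at 30 and 60 min and at 2–8 h. Values are mean ± SE, with significance by Student's t test.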

Oryctolagus cuniculus [7] = assay: Percentage change of IOP in rabbits after 60 min administration (2.5%) of compound; type: functional; method in brief: as §2
Oryctolagus cuniculus [8] = assay: Percentage change of IOP in rabbits after 6 hr administration (1%) of compound; type: functional; method in brief: as §2
Oryctolagus cuniculus [9] = assay: Percentage change of IOP in rabbits after 6 hr administration (2.5%) of compound; type: functional; method in brief: as §2
Oryctolagus cuniculus [10] = assay: Percentage change of IOP in rabbits after 8 hr administration (1%) of compound; type: functional; method in brief: as §2
Oryctolagus cuniculus [11] = assay: Percentage change of IOP in rabbits after 8 hr administration (2.5%) of compound; type: functional; method in brief: as §2
Oryctolagus cuniculus [12] = assay: Percentage change of IOP in rabbits after 2 hr administration (1%) of compound; type: functional
Method in brief: (§3)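 IOP was read by pneumatonometer in unrestrained, unanesthetized rabbits after local propacaine drops. Drug was given as a 1% or 2.5% solution in pH 7.4 buffer or saline to both eyes, at least four rabbits per group; controls (at least three) received carrier only. Readings were taken at 30 and 60 min and at 2, 3, 4, 6 and 8 h. Values are mean ± SE; Student's t test.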

Oryctolagus cuniculus [13] = assay: Percentage change of IOP in rabbits after 2 hr administration (2.5%) of compound; type: functional; method in brief: as §3
Oryctolagus cuniculus [14] = assay: Percentage change of IOP in rabbits after 30 min administration (1%) of compound; type: functional; method in brief: as §2
Oryctolagus cuniculus [15] = assay: Percentage change of IOP in rabbits after 30 min administration (2.5%) of compound; type: functional; method in brief: as §2
Oryctolagus cuniculus [16] = assay: Percentage change of IOP in rabbits after 3h administration (1%) of compound; type: functional; method in brief: as §2
Oryctolagus cuniculus [17] = assay: Percentage change of IOP in rabbits after 3h administration (2.5%) of compound; type: functional; method in brief: as §2
Oryctolagus cuniculus [18] = assay: Percentage change of IOP in rabbits after 4 hr administration (1%) of compound; type: functional; method in brief: as §2
Oryctolagus cuniculus [19] = assay: Percentage change of IOP in rabbits after 0 min administration (1%) of compound; type: functional; method in brief: as §3
Oryctolagus cuniculus [20] = assay: Percentage change of IOP in rabbits after 0 min administration (2.5%) of compound; type: functional; method in brief: as §3
Oryctolagus cuniculus [21] = assay: Concentration in cornea of rabbit after 30 min administration of compound; type: functional, organism-based; method in brief: as §1
Oryctolagus cuniculus [22] = assay: Concentration in cornea of rabbit after 60 min administration of compound; type: functional, organism-based; method in brief: as §1
Oryctolagus cuniculus [23] = assay: Concentration in iris -ciliary body of rabbit after 30 min administration of compound; type: functional, organism-based; method in brief: as §1
Oryctolagus cuniculus [24] = assay: Concentration in iris-ciliary body of rabbit after 120 min administration of compound; type: functional, organism-based; method in brief: as §1
Oryctolagus cuniculus [25] = assay: Concentration of propranolone oxime in aqueous humor of rabbit after 30 min administration of compound; type: functional, organism-based; conditions: Aqueous humor of eyeball; method in brief: as §1
Oryctolagus cuniculus [26] = assay: Concentration of propranolone oxime in aqueous humor of rabbit after 60 min administration of compound; type: functional, organism-based; conditions: Aqueous humor of eyeball; method in brief: as §1
Oryctolagus cuniculus [27] = assay: Effect on IOP of rabbits 0 min after administration (2.5%); type: functional; method in brief: as §3
Oryctolagus cuniculus [28] = assay: Effect on IOP of rabbits 0 min after administration (1%); type: functional; method in brief: as §3
Oryctolagus cuniculus [29] = assay: Effect on IOP of rabbits 2 hr after administration (1%); type: functional; method in brief: as §3
Oryctolagus cuniculus [30] = assay: Effect on IOP of rabbits 2hmin after administration (2.5%); type: functional; method in brief: as §3
Oryctolagus cuniculus [31] = assay: Effect on IOP of rabbits 30 mins after administration (1%); type: functional; method in brief: as §3
Oryctolagus cuniculus [32] = assay: Effect on IOP of rabbits 30 mins after administration (2.5%); type: functional; method in brief: as §3
Oryctolagus cuniculus [33] = assay: Effect on IOP of rabbits 3h after administration (1%); type: functional; method in brief: as §3
Oryctolagus cuniculus [34] = assay: Effect on IOP of rabbits 3h after administration (2.5%); type: functional; method in brief: as §3
Oryctolagus cuniculus [35] = assay: Effect on IOP of rabbits 4 hr after administration (1%); type: functional; method in brief: as §3
Oryctolagus cuniculus [36] = assay: Effect on IOP of rabbits 4 hr after administration (2.5%); type: functional; method in brief: as §3
Oryctolagus cuniculus [37] = assay: Effect on IOP of rabbits 60 mins after administration (1%); type: functional; method in brief: as §3
Oryctolagus cuniculus [38] = assay: Effect on IOP of rabbits 60 mins after administration (2.5%); type: functional; method in brief: as §3
Oryctolagus cuniculus [39] = assay: Effect on IOP of rabbits 6 hr min after administration (1%); type: functional; method in brief: as §3
Oryctolagus cuniculus [40] = assay: Effect on IOP of rabbits 6 hr min after administration (2.5%); type: functional; method in brief: as §3
Oryctolagus cuniculus [41] = assay: Effect on IOP of rabbits 8 hr min after administration (1%); type: functional; method in brief: as §3
Oryctolagus cuniculus [42] = assay: Effect on IOP of rabbits 8 hr min after administration (2.5%); type: functional; method in brief: as §3
Oryctolagus cuniculus [43] = assay: Percentage change of IOP in rabbits after 4 hr administration (2.5%) of compound; type: functional; method in brief: as §2
Oryctolagus cuniculus [44] = assay: Concentration in iris -ciliary body of rabbit after 60 min administration of compound; type: functional, organism-based; method in brief: as §1
Oryctolagus cuniculus [45] = assay: Percentage change of IOP in rabbits after 5 hr administration (1%) of compound; type: functional; method in brief: as §2
Oryctolagus cuniculus [46] = assay: Percentage change of IOP in rabbits after 1 hr administration (1%) of compound; type: functional; method in brief: as §3
Oryctolagus cuniculus [47] = assay: Effect on IOP of rabbits 1 hr after administration (1%); type: functional; method in brief: as §3
Oryctolagus cuniculus [48] = assay: Effect on IOP of rabbits 5 hr after administration (1%); type: functional
Oryctolagus cuniculus [49] = assay: Effect on IOP of rabbits 6 hr after administration (1%); type: functional; method in brief: as §3
Oryctolagus cuniculus [50] = assay: Effect on IOP of rabbits 8 hr after administration (1%); type: functional; method in brief: as §3

Compound: CC(C)NC/C(COc1cccc2ccccc12)=N\O
- Concentration (Oryctolagus cuniculus [1]): 23.8 µg/g
- Concentration (Oryctolagus cuniculus [2]): 16.4 µg/g
- Concentration (Oryctolagus cuniculus [3]): 7.8 µg/g
- Concentration (Oryctolagus cuniculus [4]): 0.7 µg/g
- Concentration (Oryctolagus cuniculus [5]): 1.1 µg/g
- Change (Oryctolagus cuniculus [6]): >-11.51%
- Change (Oryctolagus cuniculus [7]): -10%
- Change (Oryctolagus cuniculus [8]): -7.08%
- Change (Oryctolagus cuniculus [9]): >-9.23%
- Change (Oryctolagus cuniculus [10]): 0.5%
- Change (Oryctolagus cuniculus [11]): -0.77%
- Change (Oryctolagus cuniculus [12]): -15.8%
- Change (Oryctolagus cuniculus [13]): -13.08%
- Change (Oryctolagus cuniculus [14]): -3.23%
- Change (Oryctolagus cuniculus [15]): 1.92%
- Change (Oryctolagus cuniculus [16]): -16.2%
- Change (Oryctolagus cuniculus [17]): >-18.46%
- Change (Oryctolagus cuniculus [18]): -20.1%
- Change (Oryctolagus cuniculus [19]): 0%
- Change (Oryctolagus cuniculus [20]): 0%
- Concentration (Oryctolagus cuniculus [21]): 1.7 µg/g
- Concentration (Oryctolagus cuniculus [22]): 1.1 µg/g
- Concentration (Oryctolagus cuniculus [23]): 2.1 µg/g
- Concentration (Oryctolagus cuniculus [24]): 0.4 µg/g
- Concentration (Oryctolagus cuniculus [25]): 0.8 µg/g
- Concentration (Oryctolagus cuniculus [26]): 0.8 µg/g
- IOP (Oryctolagus cuniculus [27]): 26 mmHg
- IOP (Oryctolagus cuniculus [28]): 27.8 mmHg
- IOP (Oryctolagus cuniculus [29]): 23.4 mmHg
- IOP (Oryctolagus cuniculus [30]): 22.6 mmHg
- IOP (Oryctolagus cuniculus [31]): 26.9 mmHg
- IOP (Oryctolagus cuniculus [32]): 26.5 mmHg
- IOP (Oryctolagus cuniculus [33]): 23.3 mmHg
- IOP (Oryctolagus cuniculus [34]): 21.2 mmHg
- IOP (Oryctolagus cuniculus [35]): 22.2 mmHg
- IOP (Oryctolagus cuniculus [36]): 20.4 mmHg
- IOP (Oryctolagus cuniculus [37]): 24 mmHg
- IOP (Oryctolagus cuniculus [38]): 23.4 mmHg
- IOP (Oryctolagus cuniculus [39]): 25.8 mmHg
- IOP (Oryctolagus cuniculus [40]): 23.6 mmHg
- IOP (Oryctolagus cuniculus [41]): 27.9 mmHg
- IOP (Oryctolagus cuniculus [42]): 25.8 mmHg
- Change (Oryctolagus cuniculus [43]): -21.5%
- Concentration (Oryctolagus cuniculus [44]): 1.8 µg/g

Compound: CC(C)(C)NC[C@H](O)COc1nsnc1N1CCOCC1 (stereo in doubt) [TIMOLOL]
- Change (Oryctolagus cuniculus [8]): 1.2%
- Change (Oryctolagus cuniculus [12]): -15.6%
- Change (Oryctolagus cuniculus [14]): -2.43%
- Change (Oryctolagus cuniculus [16]): -11.6%
- Change (Oryctolagus cuniculus [18]): -5.31%
- Change (Oryctolagus cuniculus [45]): -5.49%
- Change (Oryctolagus cuniculus [19]): 0%
- Change (Oryctolagus cuniculus [46]): -14.6%
- IOP (Oryctolagus cuniculus [28]): 28.44 mmHg
- IOP (Oryctolagus cuniculus [47]): 24.3 mmHg
- IOP (Oryctolagus cuniculus [29]): 24 mmHg
- IOP (Oryctolagus cuniculus [31]): 27.75 mmHg
- IOP (Oryctolagus cuniculus [33]): 25.13 mmHg
- IOP (Oryctolagus cuniculus [35]): 26.93 mmHg
- IOP (Oryctolagus cuniculus [48]): 26.88 mmHg
- IOP (Oryctolagus cuniculus [49]): 28.78 mmHg
- IOP (Oryctolagus cuniculus [50]): 26.33 mmHg

Source: ChEMBL document CHEMBL1124215, “Improved delivery through biological membranes. 26. Design, synthesis, and pharmacological activity of a novel chemical delivery system for beta-adrenergic blocking agents” (1988)
